Results from different studies.
MMP3: Stromelysin-1 (MMP3, Homo sapiens, UniProt P08254)
FAAH: Fatty-acid amide hydrolase 1 (FAAH, Homo sapiens, UniProt O00519)
BDKRB1: B1 bradykinin receptor (BDKRB1, Homo sapiens, UniProt P46663)
CCKBR: Gastrin/cholecystokinin type B receptor (CCKBR, Homo sapiens, UniProt P32239)
MTNR1A: Melatonin receptor type 1A (MTNR1A, Homo sapiens, UniProt P48039)

CCOC(=O)c1ccc(OC(=O)CCCCCNC(=N)N)cc1
inhibition (MMP3; enzyme activity, inhibitor; 10 µM): 18%

CN(C(=O)Oc1nsnc1N1CCCCC1)C1CCCCCC1
inhibition (FAAH; enzyme activity, inhibitor; 10 µM, cell membranes): 21%

C#Cc1n[nH]c2c(-c3cn(C(C)c4ccccn4)c(=O)[nH]c3=O)cc(F)cc12 (stereo not shown)
inhibition (Tyrosine-protein kinase receptor TYRO3 (TYRO3, Homo sapiens, UniProt Q06418); enzyme activity, inhibitor; 1 µM): 79%

COc1ccc(S(=O)(=O)N(CC(=O)NO)CC(C)C)cc1
inhibition (MMP3; enzyme activity, inhibitor; 10 nM): 20%

CC(C)C[C@H](NC(=O)[C@H](Cc1ccccc1)NC(=O)c1cnccn1)B(O)O
inhibition (Complement C1r subcomponent (Homo sapiens, UniProt P00736); enzyme activity, inhibitor; 33 µM): 44.5%

Cn1cc(-c2cc(F)cc(N3CCn4c(cc5c4CCCC5)C3=O)c2CO)cc(Nc2ccc(N3CCN(C4COC4)CC3)cn2)c1=O
inhibition (Mitogen-activated protein kinase kinase kinase 8 (MAP3K8, Homo sapiens, UniProt P41279); enzyme activity, inhibitor; 0.1 µM): 17%

Cc1cc(C)c(N(C)C(=O)Oc2nsnc2N2CCCCC2)c(C)c1
inhibition (FAAH; enzyme activity, inhibitor; 10 µM, cell membranes): 7%

CN(CCN1CCC(OC(=O)Nc2ccccc2-c2ccccc2)CC1)C(=O)c1ccc(CN2CCC(C(N)=O)CC2)cc1
inhibition (BDKRB1; ligand displacement, radioligand; 1 µM): 0%

N=C(N)c1ccc2cc(OC(=O)c3ccc(N=C(N)N)cc3)ccc2c1
inhibition (MMP3; enzyme activity, inhibitor; 10 µM): 0%

CCC(C)c1ccccc1OCC(=O)N1CCC(C(=O)Nc2ccc3c(c2)OCO3)CC1 (stereo not shown)
inhibition (Trypanothione synthetase (Trypanosoma cruzi, UniProt Q9GT49); enzyme activity, inhibitor, absorbance; 25 µM): 5.5%

COCCN(CCOC)C(=O)[C@@]12C[C@@H]1[C@@H](n1cnc3c(N)nc(Cl)nc31)[C@H](O)[C@@H]2O
inhibition (5-hydroxytryptamine receptor 2C (HTR2C, Homo sapiens, UniProt P28335); ligand displacement, radioligand; 10 µM): 12%

CN(C(=O)Oc1nsnc1N1CCCCC1)c1ccc([N+](=O)[O-])cc1
inhibition (FAAH; enzyme activity, inhibitor; 10 µM, cell membranes): 19%

COc1ccc(S(=O)(=O)N2CCCCC2)cc1C
inhibition (CCKBR; ligand displacement, radioligand; 10 µM): < 30%

c1ccc(C(NCCNC(c2ccccc2)c2ccccc2)c2ccccc2)cc1
inhibition (Prostaglandin G/H synthase 1 (PTGS1, Homo sapiens, UniProt P23219); enzyme activity, inhibitor; 10 µM): 66%

CCN(CC)CCCC[C@H](NC(=O)[C@H](CC(C)C)NC(=O)[C@H](C)NC(=O)[C@H](Cc1ccccc1)NC(=O)c1ccc(C(C)(C)C)cc1)C(=O)N[C@@H](CO)C(=O)OC
inhibition (MTNR1A; ligand displacement, radioligand; 10 µM): 8%

CC(C)N1CCC[C@H]1CNC(=O)c1cn(C2CCCC2)c(=O)c2c1c1ccccc1n2C
inhibition (BDKRB1; ligand displacement, radioligand; 10 µM): 12%

CN(C(=O)Oc1nsnc1N1CCCCC1)c1ccc(Cl)cc1
inhibition (FAAH; enzyme activity, inhibitor; 10 µM, cell membranes): 16%

Cn1cc(-c2cccc(N3CCc4c(sc5c4CC(C)(C)C5)C3=O)c2CO)cc(Nc2ccncn2)c1=O
inhibition (Aurora kinase A (AURKA, Homo sapiens, UniProt O14965); enzyme activity, inhibitor; 1 µM): 3%

C[C@H](C(=O)N[C@H]1COc2ccccc2[C@@H]1S(C)(=O)=O)c1ccc(F)cc1
inhibition (CCKBR; cell-free assay; 10 µM): 7%

CN(C(=O)Oc1nsnc1N1CCCCC1)C1CCCCC1
inhibition (FAAH; enzyme activity, inhibitor; 10 µM, cell membranes): 16%

O=C(Nc1cccnn1)N1CCN([C@@H]2CCOc3cc(C(F)(F)F)ccc32)CC1
inhibition (MTNR1A; ligand displacement; 20 µM): 16%

Cc1ncc(C)n2nc(/C=C/c3nc(N4CCCC4)cc(N4CCOCC4)n3)nc12
inhibition (CCKBR; cell-free assay; 10 µM): -16%

C#Cc1n[nH]c2c(-c3cn([C@@H](C)c4ccccc4)c(=O)[nH]c3=O)cc(F)cc12
inhibition (Aurora kinase C (AURKC, Homo sapiens, UniProt Q9UQB9); enzyme activity, inhibitor; 0.1 µM): -1.2%

CN(C(=O)Oc1nsnc1N1CCCCC1)c1ccc(C#N)cc1
inhibition (FAAH; enzyme activity, inhibitor; 10 µM, cell membranes): 19%

COCc1c(-c2cc3cc(C)cc(OC)c3s2)c2c(N)ncnn2c1CN1CCNC(=O)C1
inhibition (Tyrosine-protein kinase receptor Tie-1 (TIE1, Homo sapiens, UniProt P35590); cell-free assay, competition with immobilised ligand; 1 µM): 83%

CN(C(=O)Oc1nsnc1N1CCCCC1)C1CCCCCCC1
inhibition (FAAH; enzyme activity, inhibitor; 10 µM, cell membranes): 13%

Nc1ncnc2c1ncn2[C@@H]1O[C@H](C[C@@H](N)CC[C@H](N)C(=O)O)[C@@H](O)[C@H]1O
inhibition (mRNA cap guanine-N(7) methyltransferase (RNMT, Homo sapiens, UniProt O43148); enzyme activity, inhibitor; 50 µM): 98.2%

COc1ccccc1N(C)C(=O)Oc1nsnc1N1CCCCC1
inhibition (FAAH; enzyme activity, inhibitor; 10 µM, cell membranes): 18%

COc1cc(Nc2ncc(F)c(Nc3ccc4c(n3)NC(=O)C(C)(C)O4)n2)cc(OC)c1OC
inhibition (Serine/threonine-protein kinase ULK3 (ULK3, Homo sapiens, UniProt Q6PHR2); binding; 10 µM): 100%

CN(C)C(=O)COC(=O)Cc1ccc(OC(=O)c2ccc(NC(=N)N)cc2)cc1
inhibition (Ubiquitin carboxyl-terminal hydrolase 10 (USP10, Homo sapiens, UniProt Q14694); enzyme activity, inhibitor; 10 µM): 2%

C[C@@H](O)[C@H](N)C(=O)N1CCC[C@H]1C(=O)N1CCC[C@H]1C(=O)N[C@H](C(N)=O)[C@@H](C)O
inhibition (FAAH; enzyme activity, inhibitor; 30 µM): -15%
